Bioassay records as filed in PubChem.
This is a sample that favours compounds with a hit; in the whole collection about 3.5% have one here.
RGS4 inh: RGS4 inhibitors, primary screen, cell-based, HEK293 M3R inducible RGS4, calcium flux. B-score at 10 µM. Fluo-4 calcium flux; active compounds read high; triggered by carbachol at its EC20. 0.45% of 310,000 active. Regulator of G-protein signaling 4 (Homo sapiens), P49798;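 active = B-score, a plate-corrected calcium signal, over three deviations above library mean, with baseline fluorescence within five deviations of library mean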;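 note: RGS4 expression induced by doxycycline in cells with stable M3 receptor; B-score is computed from the integrated fluorescence ratio over baseline after carbachol; higher B-score means a larger calcium signal and so more RGS4 inhibition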
Target sequence (P49798 whole entry, looked up): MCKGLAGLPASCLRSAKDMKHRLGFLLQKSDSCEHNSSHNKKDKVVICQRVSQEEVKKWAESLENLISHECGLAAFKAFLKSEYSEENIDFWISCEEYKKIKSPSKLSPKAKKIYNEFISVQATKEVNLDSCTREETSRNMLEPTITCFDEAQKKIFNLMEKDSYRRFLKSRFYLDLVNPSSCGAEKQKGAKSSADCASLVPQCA
MrgX1 antagonist: antagonists of human MrgX1 receptor, primary screen, HEK293 cells, Fluo-4 calcium flux. Mas-related G-protein coupled receptor member X1 (Homo sapiens), Q96LB2. BAM8-22 antagonism; active compounds read low. B-score at 10 µM. 1.3% of 310,000 active;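 active = calcium-response B-score plate-corrected more than 3 library SD below zero, starting fluorescence within 5 deviations, no agonist response on first addition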;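 note: peak minus trough fluorescence over baseline after final BAM8-22 challenge near maximal dose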
Target sequence (Q96LB2 whole entry, looked up): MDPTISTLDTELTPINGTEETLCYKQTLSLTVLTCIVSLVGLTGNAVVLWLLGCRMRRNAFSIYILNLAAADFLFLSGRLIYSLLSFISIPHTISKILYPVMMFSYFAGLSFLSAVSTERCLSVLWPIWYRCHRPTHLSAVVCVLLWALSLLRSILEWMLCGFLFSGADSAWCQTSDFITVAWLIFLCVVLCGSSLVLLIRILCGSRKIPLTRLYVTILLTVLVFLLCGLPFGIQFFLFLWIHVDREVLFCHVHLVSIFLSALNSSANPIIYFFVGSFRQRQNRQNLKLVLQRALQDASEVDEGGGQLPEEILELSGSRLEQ
MrgX1 ag: agonists of human MrgX1 receptor, primary screen, HEK293 cells, Fluo-4 calcium flux | Mas-related G-protein coupled receptor member X1 (Homo sapiens), Q96LB2 | Fluo-4 calcium fluorescence, agonist mode; active compounds read high | B-score at 10 µM | 0.44% of 310,000 active | AID 588627, 2011;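 active = calcium response B-score plate-corrected fluorescence ratio at least 3 library SD, with starting fluorescence B-score inside 5 SD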
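Test system: HEK293 cells stably expressing human MrgX1 receptor; Input: fifteen thousand cells per well; Dosing: compound delivered in addition one of three; Schedule: overnight seeding, then 1 h dark dye loading; Technique: Fluo-4 NW calcium fluorescence; Measure: B-scored fluorescence response ratio; Controls: positive and negative controls per plate.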
RGS4 act: RGS4 potentiators or activators, primary screen, cell-based, HEK293 M3R inducible RGS4, calcium flux; carbachol calcium flux Fluo4; active compounds read low; B-score at 10 µM; 0.92% of 310,000 active;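 active = B-score of the integrated calcium signal more than 4 SD below the library mean, with starting fluorescence not abnormally high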;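 note: negative B-score means reduced calcium response which marks RGS4 activation or potentiation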
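test system = HEK293 cells with stable M3R and inducible RGS4 | schedule = recording 10 s baseline at 1 Hz, 100 s post-agonist | technique = Fluo4-AM (2 µM) calcium-flux fluorescence, kinetic read | measure = Agonist-evoked peak-minus-minimum fluorescence over baseline, integrated ratio, B score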
MrgX1 allo act: positive allosteric modulators of MrgX1, primary screen, HEK293 cells, Fluo-4 calcium flux; Mas-related G-protein coupled receptor member X1 (Homo sapiens), Q96LB2; FDSS; active compounds read high; B-score at 10 µM; 0.63% of 310,000 active; AID 588675, 2011;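 active = plate-corrected calcium response at least 3 library SD above typical, normal starting fluorescence, not activating the receptor alone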;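 note: compound read alongside a low EC10 to EC30 dose of BAM8-22 agonist; peak minus trough fluorescence over baseline measured at the second addition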
MrgX1 allo conf: MrgX1 positive allosteric modulators, duplicate retest, confirmation, HEK293 cells, Fluo-4 calcium flux; 13% of 1,200 active; shares compounds with MrgX1 allo act; activation (ratio percentage), % at 10 µM; AID 602413, 2012; Fluo-4 calcium fluorescence, FDSS;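 active = ratio at least 3 SD above the weak peptide control, stable starting fluorescence, no direct agonism earlier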;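 note: compound followed by low BAM8-22 agonist challenge near EC20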
HEK293 Ca flux: nonspecific calcium signal in parental HEK293, confirmation, counter-screen for MrgX1 antagonist project, parental HEK293 cells, Fluo-4 calcium flux. shares compounds with MrgX1 antagonist. Fluo-4 calcium fluorescence, FDSS. fluorescence ratio F(max-min)/F0 at 10 µM. 2% of 4,000 active. AID 624111, 2012;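 active = duplicate-averaged calcium fluorescence ratio at least three times the standard deviation of buffer wells, a nonspecific response in parental cells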
HEK293 Ca counter: calcium response in parental HEK293 cells, primary screen, counter-screen for MrgX1 allosteric activator project, cell-based, Fluo-4 calcium flux, duplicate; shares compounds with MrgX1 antagonist; Fluo-4 fluorescence ratio; active compounds read high; fluorescence ratio F(max-min)/F0 at 10 µM; 0.4% of 4,000 active; AID 624114, 2012;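 active = calcium fluorescence ratio, averaged over duplicates, at least 3 SD of the buffer-well ratio, meaning a nonspecific response in receptor-free cells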;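 note: untransfected parental HEK293 lacking MrgX1 used as counterscreen for MrgX1 allosteric activators; fluorescence change taken during the second addition on a kinetic imager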
HEK293 Ca cntr2: calcium response in parental HEK293 cells, primary screen, counter-screen for MrgX1 agonist project, cell-based, Fluo-4 calcium flux, duplicate, agonist mode; shares compounds with MrgX1 antagonist; Fluo-4 calcium fluorescence (FDSS); active compounds read high; fluorescence ratio F(max-min)/F0 at 10 µM; 8.7% of 4,000 active; AID 624115, 2012;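 active = calcium fluorescence ratio at least three times the spread of buffer wells, meaning a non-specific response in parental cells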
* hit, by the source's call.

Screening CN(C)/C=C1/N=C(c2ccccc2)OC1=O returned RGS4 inh inactive, MrgX1 antagonist inactive, MrgX1 ag inactive, RGS4 act inactive and MrgX1 allo act inactive.
`CC1CCCCC1NC1=NCCCS1` (stereo not given) gave RGS4 inh inactive, MrgX1 antagonist inactive, MrgX1 ag inactive, RGS4 act inactive and MrgX1 allo act inactive.
Screening O=C(N/N=C/c1ccccc1Br)c1ccc(CSc2cccc3cccnc23)cc1 returned RGS4 inh inactive, MrgX1 antagonist inactive, MrgX1 ag inactive, RGS4 act inactive and MrgX1 allo act inactive.
Cc1nc2c3cc(F)ccc3n(Cc3ccccc3F)c2s1 was read as RGS4 inh inactive, MrgX1 antagonist inactive, MrgX1 ag inactive, RGS4 act inactive, MrgX1 allo act 9*, MrgX1 allo conf inactive, HEK293 Ca flux inactive, HEK293 Ca counter inactive and HEK293 Ca cntr2 inactive.
For CC(=O)Nc1sc(/C(C#N)=C\c2cccc(Cl)c2)nc1-c1ccc(C)cc1 the results were RGS4 inh inactive, MrgX1 antagonist inactive, MrgX1 ag inactive, RGS4 act inactive, MrgX1 allo act 20*, MrgX1 allo conf inactive, HEK293 Ca flux 0.065*, HEK293 Ca counter inactive and HEK293 Ca cntr2 59*.
`Cc1ccc(F)cc1NC(=O)CN1C(=O)NC2(CCCc3ccccc32)C1=O` (stereo not given) gave RGS4 inh inactive, MrgX1 antagonist inactive, MrgX1 ag inactive, RGS4 act inactive and MrgX1 allo act inactive.
CN(C)CCCNC(=S)N(CCO)Cc1cc2cc3c(cc2[nH]c1=O)OCO3 was read as RGS4 inh inactive, MrgX1 antagonist inactive, MrgX1 ag inactive, RGS4 act inactive and MrgX1 allo act inactive.
CCOc1ccc(C2C(C#N)=C(N)Oc3cc(O)ccc32)cc1OCC (stereo not given) was read as RGS4 inh inactive, MrgX1 antagonist inactive, MrgX1 ag inactive, RGS4 act inactive and MrgX1 allo act inactive.
Cc1ccn2c(NC3CCCC3)c(-c3ccccn3)nc2c1 was read as RGS4 inh inactive, MrgX1 antagonist inactive, MrgX1 ag inactive, RGS4 act inactive, MrgX1 allo act 12*, MrgX1 allo conf inactive, HEK293 Ca flux inactive, HEK293 Ca counter inactive and HEK293 Ca cntr2 inactive.
COc1ccccc1NS(=O)(=O)c1cc(-c2cnc(C3CC3)o2)ccc1C was read as RGS4 inh inactive, MrgX1 antagonist inactive, MrgX1 ag inactive, RGS4 act inactive, MrgX1 allo act 14*, MrgX1 allo conf inactive, HEK293 Ca flux inactive, HEK293 Ca counter inactive and HEK293 Ca cntr2 inactive.
`CC1(c2ccc([N+](=O)[O-])cc2)NC(=O)N(CC(=O)c2ccc3c(c2)OCO3)C1=O` (stereo not given) gave RGS4 inh inactive, MrgX1 antagonist inactive, MrgX1 ag inactive, RGS4 act inactive and MrgX1 allo act inactive.
Screening CC1(C)CC(=O)c2sc(NS(=O)(=O)c3ccc(Br)cc3)nc2C1 returned RGS4 inh inactive, MrgX1 antagonist inactive, MrgX1 ag inactive, RGS4 act inactive, MrgX1 allo act 13*, MrgX1 allo conf inactive, HEK293 Ca flux inactive, HEK293 Ca counter inactive and HEK293 Ca cntr2 inactive.
Cc1cc(NC(=O)c2cccc(S(=O)(=O)N3CC(c4ccccc4)CC3=O)c2)no1 (stereo not given) was read as RGS4 inh inactive, MrgX1 antagonist inactive, MrgX1 ag inactive, RGS4 act inactive, MrgX1 allo act 8.3*, MrgX1 allo conf inactive, HEK293 Ca flux inactive, HEK293 Ca counter inactive and HEK293 Ca cntr2 inactive.
Cc1ccc(CC(C(=O)O)C(C)C(=O)Nc2ccc(F)cc2)cc1 (stereo not given) was read as RGS4 inh inactive, MrgX1 antagonist inactive, MrgX1 ag inactive, RGS4 act inactive and MrgX1 allo act inactive.
`CCOC(=O)c1[nH]c2ccc(OC)cc2c1NC(=O)CN1CCc2ccccc2C1` gave RGS4 inh inactive, MrgX1 antagonist inactive, MrgX1 ag inactive, RGS4 act inactive, MrgX1 allo act 8.1*, MrgX1 allo conf inactive, HEK293 Ca flux inactive, HEK293 Ca counter inactive and HEK293 Ca cntr2 inactive.
`COc1cccc(N2C(=O)C3CCCN3C2=S)c1` (stereo not given) gave RGS4 inh inactive, MrgX1 antagonist inactive, MrgX1 ag inactive, RGS4 act inactive and MrgX1 allo act inactive.
Screening COc1ccc(S(=O)(=O)N(C)C)cc1NC(=O)Cc1c[nH]c2ccccc12 returned RGS4 inh inactive, MrgX1 antagonist inactive, MrgX1 ag inactive, RGS4 act inactive and MrgX1 allo act inactive.
Cc1ccccc1CC1(CO)CCCN(C(=O)c2ccc(F)cc2)C1 (stereo not given) was read as RGS4 inh inactive, MrgX1 antagonist inactive, MrgX1 ag inactive, RGS4 act inactive, MrgX1 allo act 10*, MrgX1 allo conf inactive, HEK293 Ca flux inactive, HEK293 Ca counter inactive and HEK293 Ca cntr2 inactive.
`COCc1ccc(CN2CCC(N3CCC(C(=O)N4CCCC4)CC3)CC2)o1` gave RGS4 inh inactive, MrgX1 antagonist inactive, MrgX1 ag inactive, RGS4 act inactive, MrgX1 allo act 8.9*, MrgX1 allo conf inactive, HEK293 Ca flux inactive, HEK293 Ca counter inactive and HEK293 Ca cntr2 inactive.
`C=C[C@@]1(C)CC(=O)[C@]2(O)[C@@]3(C)[C@@H](O)CCC(C)(C)[C@@H]3[C@H](OC(C)=O)[C@H](O)[C@@]2(C)O1` gave RGS4 inh inactive, MrgX1 antagonist inactive, MrgX1 ag inactive, RGS4 act inactive, MrgX1 allo act 7.7*, MrgX1 allo conf inactive, HEK293 Ca flux inactive, HEK293 Ca counter inactive and HEK293 Ca cntr2 inactive.
